Measurements taken from publication PMC3481142 (Cell Death & Disease, 2012).
Square brackets hold non-standard residues; d marks the D form. Peptide text beside a SMILES is read from it.

Key:
Saos-2 cells = test: cytochrome c release, immunolocalization; assay type: cell-based; conditions: 10 µM, 24 h
[1] = system: Cyt c release in MDA-MB-468 cells; test: Cyt c release from mitochondria; assay type: cell-based, human; conditions: 48 h; doxorubicin 5 μM
Procedure, shortened: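 MDA-MB-468 cells were grown as a monolayer in Leibovitz's L-15 with 10% FBS at 37 °C without CO2, then seeded at 125 000 cells/ml. They were exposed to the test compounds for 48 h at the indicated concentrations. Cytochrome c release was quantified with a flow-cytometric cytochrome c release kit per the manufacturer's protocol, and cells were analysed on a flow cytometer.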

[2] = patients with advance solid tumors; cited from earlier work
[3] = solubility in culture medium; assay type: physicochemical
SKBr3 cells = test: MTT and trypan blue cell viability assays; assay type: cell-based, human
[4] = system: Bcl-2 family proteins, IAPs and caspases in MDA-MB-468 cells; test: western blots of apoptosis-related proteins and caspases; assay type: cell-based, human; conditions: 72 h
Procedure, shortened: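 MDA-MB-468 cells were treated for 72 h with TAT-NBI1, erlotinib or both at the indicated μM concentrations. Whole-cell extracts were made in 25 mM Tris-HCl pH 7.4, 1 mM EDTA, 1 mM EGTA and 1% SDS with protease and phosphatase inhibitors, and protein was quantified by BCA. Lysates were run on SDS-PAGE, transferred to nitrocellulose and immunoblotted.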

MDA-MB-231 cell line = test: cell viability IC50 determination; assay type: cell-based; conditions: Homo sapiens, MDA-MB-231, read-out: IC50 (MDA-MB-231)
[5] = system: caspase-3/7 activity in MDA-MB-468 cells; test: caspase activation assay in cellular extracts; assay type: cell-based, human
Procedure, shortened: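 MDA-MB-468 cells were cultured in L-15 with 10% FBS at 37 °C without CO2 and seeded at 125 000 cells/ml. They received TAT-NBI1/erlotinib co-treatment at the indicated μM concentrations, with or without necrostatin-1, for 48 h. Caspase-3/7 activity was then measured in cellular extracts.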

[6] = system: caspase-3/7 activity in MDA-MB-231 cells; test: caspase activation assay in cellular extracts; assay type: cell-based
Procedure, shortened: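 MDA-MB-231 cells were grown in Leibovitz's L-15 with 10% FBS at 37 °C without CO2. Cells were co-treated with TAT-NBI1/erlotinib at the indicated μM concentrations, with or without necrostatin-1 (100 μM). Etoposide (25 μM) ± necrostatin-1 served as reference. Caspase-3/7 activation was measured in cellular extracts.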

With CC[C@@H](C)[C@@H](NC(=O)[C@@H](Cc1c[nH]c2ccccc12)NC(=O)[C@@H](CCCNC(=N)N)NC(=O)[C@H](CCC(N)=O)NC(=O)[C@@H]1CCCN1C(=O)[C@H](CCCNC(=N)N)NC(=O)[C@H](CCCNC(=N)N)NC(=O)[C@H](CCCNC(=N)N)NC(=O)[C@H](CCC(N)=O)NC(=O)[C@H](CCCNC(=N)N)NC(=O)[C@H](CCCNC(=N)N)NC(=O)[C@H](CCCCN)NC(=O)[C@H](CCCCN)NC(=O)[C@H](CCCNC(=N)N)NC(=O)CN)C(=O)N[C@H](CCSC)C(=O)N[C@H](Cc1ccc(O)cc1)C(=O)N[C@H](Cc1ccccc1)C(N)=O [TAT-NBI1] (H-GRKKRRQRRRPQ[dR][dW][dI][dM][dY][dF]-NH2; N-terminus and C-terminus assumed) the “mechanism of cell death followed by cytochrome c release to the cytosol” value (Saos-2 cells) was “induced cell death by intrinsic, mitochondrial-mediated, apoptosis”.
For COc1cccc2c1C(=O)c1c(O)c3c(c(O)c1C2=O)C[C@@](O)(C(=O)CO)C[C@@H]3O[C@H]1C[C@H](N)[C@H](O)[C@H](C)O1 [doxorubicin], the “Cyt c release to the cytoplasm” value [1] was “Cyt c release to the cytoplasm”.
In the case of C#Cc1cccc(Nc2ncnc3cc(OCCOC)c(OCCOC)cc23)c1 [erlotinib], the “plasma concentration at the steady state” value [2] is given as ~5 µM, the solubility [3] is given as ≤ 20 µM and the “change of lethal dose of erlotinib in the presence of TAT-NBI1” value (SKBr3 cells) is given as “twofold lower”. The Bim expression [4] was “upregulated” and the IC50 (MDA-MB-231 cell line) was > 20 µM.
In the case of CN1C(=O)C(Cc2c[nH]c3ccccc23)NC1=S (stereo not drawn) [nec-1, necrostatin-1], the “effect on TAT-NBI1/erlotinib-induced caspase activation” value [5] is reported as “inhibited” and the “effect on TAT-NBI1/erlotinib-induced caspase activation” value [6] is reported as “inhibited”.
